# CAL PDZ FP-1: inhibitors of human CAL PDZ peptide binding | purified CAL PDZ, TMR-peptide fluorescence polarization, 1 h | actives 0.92% (n = 300,000) | Q9HD26 | AID 602252 | inhibition, % at 24.9 µM;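 active = mean inhibition of at least 30% with at least half of replicates also reaching 30%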;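 note: 0% = DMSO neutral control and 100% = excess unlabeled competitor peptide PRC23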
# PglD DTNB: inhibitors of Campylobacter jejuni PglD acetyltransferase; purified PglD enzyme, DTNB colorimetric CoA detection; inhibition, % at 12.5 µM; actives 0.098% (n = 360,000); AID 602405; in the data active = inhibition above about 16%, passing the limit was not always enough
# miR122 inh: inhibitors of miR-122 in Huh7 cells; Huh7 miR-122 Renilla luciferase sensor, 48 h; neutral wells = 0, positive control = 100; activation (reporter increase), % at 12.5 µM; actives 0.3% (n = 340,000);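 active = mean replicate activation score at least 90 and every replicate individually at or above 90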;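 note: higher luciferase means less miR-122 activity so hits act as miR-122 inhibitors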
# Cneo AK release: causes C. neoformans cell lysis. adenylate kinase release luminescence, 4 h; normalised: neutral wells 0, clomiphene wells 100. lysis activity, % at 15 µM. actives 0.2% (n = 360,000). AID 651654;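 active = mean lysis activity across replicates of at least 80%, whatever share of replicates individually reach that level; inactive = mean lysis activity below 80%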
#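 Signal: Adenylate kinase release luminescence | Assay system: Log-phase Cryptococcus neoformans yeast cells | Input: Cells at 5 × 10^6 per mL | Buffer or medium: Fresh YPD growth medium | Compound: Single dose | Schedule: Static 4 h at 37 °C with compound, 1 h detection | Controls: Clomiphene | Read-out: Luminescence rise reflecting yeast cell lysis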
# CAL PDZ FP-2: inhibitors of human CAL PDZ peptide binding | inhibition, % at 20 µM | actives 0.02% (n = 330,000) | purified CAL PDZ, TMR-peptide fluorescence polarization, 1 h | Q9HD26 | AID 504414;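 active = highest replicate inhibition of at least 40%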;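 note: plate controls were DMSO neutral control wells for no effect and unlabeled competitor peptide control wells for full effect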
#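 System: tagged CAL PDZ domain. Schedule: 1 h room-temperature incubation prior to read. Signal: fluorescence polarization (mP). Measure: percent inhibition from loss of millipolarization.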
# An asterisk follows results filed as active; . = no result given; ! = repeats disagree; [ ] = remark or other dose. Compounds with a hit are over-represented: about 1.1% of the library has one in this group of screens.
SMILES,CAL PDZ FP-1,PglD DTNB,miR122 inh,Cneo AK release,CAL PDZ FP-2
Cc1ccc(CNc2ncnc3[nH]ncc23)cc1,62*,1,-10,-1,5
Cc1cccc(NS(=O)(=O)c2ccc(-n3cccn3)cc2)c1C,1,-1,5,3,-3
COCC(=O)N1C[C@H](C)[C@@H](OC)CN(C)C(=O)c2ccc(NS(C)(=O)=O)cc2OC[C@@H]1C,.,-2,.,98*,.
O=S(=O)(c1ccc(F)cc1)N1CCN=C1SCc1cccnc1,5,.,.,.,0
O=C(Cc1ccccc1)Nc1ncnc2c1C(c1ccccc1)c1c(ccc3ccccc13)O2 (stereo unspecified),-6,2,-6,1,0
C[C@@H]1CN([C@@H](C)CO)C(=O)c2cc(NC(=O)NC3CCCCC3)ccc2O[C@@H](C)CCCCO[C@H]1CN(C)C(=O)c1ccccc1,.,3,1[16.7 µM],-2,.
O=C(Nc1ccccc1)N1C[C@H]2[C@@H](c3ccccc31)[C@@H](CO)N2C(=O)c1ccccn1,.,1,132*[16.7 µM],8,.
O=C(CN1CCN(C(=O)c2ccco2)CC1)Nc1ccc(F)cc1F,89*,-4,-2,0,0
Cc1cccc(-c2ccc([C@@H]3[C@@H](CO)N4CCCCN(S(=O)(=O)c5ccccc5C)C[C@@H]34)cc2)c1,.,1,17[16.7 µM],108*,.
Cc1cc(C)n2c(SCC(=O)N(CC(C)C)c3c(N)n(CC(C)C)c(=O)[nH]c3=O)nnc2n1,70*,.,.,.,-1
COc1ccc(S(=O)(=O)N(C)C[C@H]2Oc3ncc(C#CC4(O)CCCC4)cc3C(=O)N([C@@H](C)CO)C[C@H]2C)cc1,.,5,12[16.7 µM],-9,.
C[C@H]1CN([C@@H](C)CO)C(=O)c2cc(-c3ccccc3)cnc2O[C@H]1CN(C)C(=O)c1ccccc1F,.,3,.,1,.
Cc1ccc(C)c(NC(=O)/C(C#N)=C/c2cn(CC(=O)NCc3ccco3)c3ccccc23)c1,44*,.,.,.,-1
CCOC(=O)c1c(NC(=O)CN2CCN(C(=O)C3CCCO3)CC2)sc(C)c1C (stereo unspecified),-4,2,4,1,1
O=C(COc1ccc(-c2nnco2)cc1)N1CCN(S(=O)(=O)c2ccc3ccccc3c2)CC1,42*,-8,-2,-3,1
O=C(Nc1ccc(F)cc1)N1[C@H](CO)[C@H]2c3ccccc3NC[C@H]21,.,-1,-29[16.7 µM],-2,.
CCCC(=O)Nc1ccc2c(c1)C(=O)N(C)[C@H]1CC[C@@H](CC(=O)NCc3ccccc3Cl)O[C@@H]1CO2,.,1,32[16.7 µM],2,.
C/C=C/c1ccc([C@@H]2[C@H](CO)N(S(C)(=O)=O)[C@H]2CN(C)C(=O)CC)cc1,.,1,-1[16.7 µM],-1,.
O=C(Nc1ccccc1)C1=C[C@H](c2ccc3c(c2)OCO3)C[C@H](OCc2ccc(CO)cc2)O1,-3,-1,.,41,-1
COc1cc(-c2noc(CCCC(=O)Nc3cccnc3)n2)cc(OC)c1OC,69*,.,.,.,-1
CC(=O)c1ccc(OCC(O)CNCc2ccc3c(c2)OCO3)cc1 (stereo unspecified),42*,.,.,.,-2
Cc1ccnc2nc(C(=O)OCCOc3ccc(F)cc3)nn12,-3,0,1,0,40*
COC(=O)N/N=C/C1=CCC2CC1C2(C)C (stereo unspecified),.,5,0,1,0
COc1ccccc1CNC(=O)CN1C(=O)c2cccc(N)c2C1=O,-6,-6,-3,0,-3
Cc1cccc(Nc2nc(N3CCN(C)CC3)nc(N)c2[N+](=O)[O-])c1,36*,.,.,.,-2
SMILES,CAL PDZ FP-1,PglD DTNB,miR122 inh,Cneo AK release,CAL PDZ FP-2
CNC[C@H]1Oc2c(NC(=O)c3cnccn3)cccc2C(=O)N([C@@H](C)CO)C[C@H]1C,.,2,-4[16.7 µM],-3,.
COc1ccccc1NC(=O)c1cccc(N2C(=O)C3C4C=CC(C4)C3C2=O)c1 (stereo unspecified),50*,2,-11,1,-1
COc1ccc(N(C(=O)c2csnn2)C(C(=O)NC2CCCC2)c2cccs2)cc1 (stereo unspecified),44*,-4,6,-3,0
C[C@H]1CN([C@@H](C)CO)C(=O)c2cc(-c3ccc(F)cc3)cnc2O[C@@H]1CN(C)C(=O)c1ccccn1,.,-2,-6[16.7 µM],-4,.
O=[N+]([O-])c1c(Nc2ccccc2O)ccc2nonc12,36*,0,-3,-2,-1
Cc1ccc(-c2nc3ccccc3c(=O)o2)cc1,48*,4,2,-7,35
Cc1cccc(C)c1NC(=S)NC(=O)CCc1ccccc1,-1,6,-3,12,0
O=C(C[C@@H]1CC[C@@H]2[C@H](COC[C@@H](O)CN2Cc2cc(F)cc(F)c2)O1)Nc1nccs1,.,1,-4[16.7 µM],1,.
CCn1ncc(Br)c1C(=O)Nc1cc(C)on1,41*,7,2,-2,-1
C[C@H](CO)N1C[C@H](C)[C@@H](CN(C)Cc2ccc(C(=O)Nc3ccccc3N)cc2)Oc2ccc(NS(=O)(=O)c3ccc(F)cc3)cc2CC1=O,.,-3,7[16.7 µM],-1,.
CCc1noc(C)c1C(=O)N1CCN(S(=O)(=O)c2cccs2)CC1,50*,0,.,0,0
O=C1CN(O)C=C2N=c3ccccc3=C2N1c1ccc([N+](=O)[O-])cc1,77*,-7,.,0,-1
C[C@@H]1CCCCO[C@H](CN(C)Cc2ccncc2)[C@H](C)CN([C@@H](C)CO)C(=O)c2cc(NC(=O)C3CCCCC3)ccc2O1,.,-1,52[16.7 µM],45,.
Cc1ccc(C)c(NNC(=O)C(=O)NNc2cc(C)ccc2C)c1,.,-5,3,-2,.
Cc1ccc(S(=O)(=O)N(C)C[C@@H]2Oc3ccc(NC(=O)Nc4ccc5c(c4)OCO5)cc3CC(=O)N([C@@H](C)CO)C[C@@H]2C)cc1,.,0,113*[16.7 µM],-2,.
COC(=O)C(NNc1ccccc1)(NC(=O)c1cccc(F)c1)C(F)(F)F (stereo unspecified),50*,-4,-1,10,0
CO[C@H]1CN(C)C(=O)c2cc(NS(=O)(=O)c3ccc(C)cc3)ccc2OC[C@@H](C)N(C(=O)NC(C)C)C[C@@H]1C,.,1,.,97*,.
CCOC(=O)c1ccc(S(=O)(=O)N2CCN(S(=O)(=O)CC)CC2)cc1,65*,-1,-4,-3,-2
CN(C)CCN1CC(O)=C(c2nc3ccccc3s2)C1=N,-1,-3,-3,0,-1
CNC[C@@H]1OCCCC[C@H](C)Oc2ccc(NC(=O)c3ccccc3)cc2C(=O)N([C@@H](C)CO)C[C@@H]1C,.,-41,12[16.7 µM],82*,.
Cc1ccc2nc(-c3ccccc3)oc(=O)c2c1,0,0,-3,-2,-2
CC(C)(C)OC(=O)N1CCC(C(=O)N[C@@H](Cc2c[nH]c3ccccc23)C(=O)O)CC1,8,-3,7,2,.
CC(=O)Nc1cccc(NC(=O)CSc2nnc3ccccn23)c1,5,-4,0,-6,0
CN(CC(=O)Nc1ccc(F)c(F)c1F)C(=O)C1=NN(c2ccccc2)C(=O)CC1,31*,.,.,.,0
